Results on six molecules are retold here after ChEMBL document CHEMBL3351628, “2,4,5-Trisubstituted thiazole derivatives: a novel and potent class of non-nucleoside inhibitors of wild type and mutant HIV-1 reverse transcriptase” (Eur J Med Chem, 2014).

The subject of data set [1] is Human immunodeficiency virus 1. Nature of the data set: Antiviral activity against HIV1 harboring reverse transcriptase K103N/G190A double mutant infected in HEK293T cells transfected with plasmid VSV-G/pNL4-3.luc.R-E- assessed as inhibition of viral replication after 48 hrs by luciferase reporter gene assay. It is filed as functional, organism-based, HEK-293T. The method in brief: (§1)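 VSV-G-pseudotyped single-cycle virus: VSVG plasmid plus env-deficient pNL4-3.luc.R⁻E⁻ vector (wild type or RT-mutant) co-transfected into HEK 293T by calcium phosphate. Medium changed at 16 h, supernatant collected 48 h post-transfection, normalised by p24 ELISA to 0.2 ng p24/mL. HEK 293T targets seeded a day ahead; compound added 15 min before virus. Cells lysed 48 h post-infection, luciferase read. IC50 from dose–infectivity curves.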
Background: A reporter such as luciferase makes a cellular process visible.

For data set [2], the system named is Human immunodeficiency virus 1. In words: Antiviral activity against HIV1 harboring reverse transcriptase […]/K103N double mutant infected in HEK293T cells transfected with plasmid VSV-G/pNL4-3.luc.R-E- assessed as inhibition of viral replication after 48 hrs by luciferase reporter gene assay relative HIV1. The data set is classed as functional, HEK-293T.
Data set [3] relates to Human immunodeficiency virus 1. In words: Antiviral activity against wild type HIV1 infected in HEK293T cells transfected with plasmid VSV-G/pNL4-3.luc.R-E- assessed as inhibition of viral replication after 48 hrs by luciferase reporter gene assay. The data set is classed as functional, organism-based, HEK-293T. The method in brief:
as §1

Data set [4] deals with Human immunodeficiency virus 1. In words: Antiviral activity against HIV1 harboring reverse transcriptase Y188L mutant infected in HEK293T cells transfected with plasmid VSV-G/pNL4-3.luc.R-E- assessed as inhibition of viral replication after 48 hrs by luciferase reporter gene assay. The data set is classed as functional, organism-based, HEK-293T. The method in brief:
as §1

The subject of data set [5] is Human immunodeficiency virus 1. In words: Antiviral activity against HIV1 harboring reverse transcriptase […]/K103N double mutant infected in HEK293T cells transfected with plasmid VSV-G/pNL4-3.luc.R-E- assessed as inhibition of viral replication after 48 hrs by luciferase reporter gene assay. The data set is classed as functional, organism-based, HEK-293T. Put shortly: as §1

In data set [6] the test system is Human immunodeficiency virus 1. In words: Antiviral activity against HIV1 harboring reverse transcriptase K103N mutant infected in HEK293T cells transfected with plasmid VSV-G/pNL4-3.luc.R-E- assessed as inhibition of viral replication after 48 hrs by luciferase reporter gene assay. The data set is classed as functional, organism-based, HEK-293T. The method in brief: as §1

In data set [7] the test system is Human immunodeficiency virus 1. In words: Antiviral activity against HIV1 harboring reverse transcriptase K103N/V108I double mutant infected in HEK293T cells transfected with plasmid VSV-G/pNL4-3.luc.R-E- assessed as inhibition of viral replication after 48 hrs by luciferase reporter gene assay relative HIV1. The data set is classed as functional, HEK-293T.
Data set [8] relates to Human immunodeficiency virus 1. Nature of the data set: Antiviral activity against HIV1 harboring reverse transcriptase K103N/V108I double mutant infected in HEK293T cells transfected with plasmid VSV-G/pNL4-3.luc.R-E- assessed as inhibition of viral replication after 48 hrs by luciferase reporter gene assay. The data set is classed as functional, organism-based, HEK-293T. The method in brief:
as §1

Data set [9] has as its system Human immunodeficiency virus 1. In words: Antiviral activity against HIV1 harboring reverse transcriptase Y181C mutant infected in HEK293T cells transfected with plasmid VSV-G/pNL4-3.luc.R-E- assessed as inhibition of viral replication after 48 hrs by luciferase reporter gene assay relative HIV1. The data set is classed as functional, HEK-293T.
Data set [10] can be described thus: Retention time of the compound by HPLC analysis. It is filed as physicochemical.
Data set [11] relates to Human immunodeficiency virus 1. In words: Antiviral activity against HIV1 infected in 293T cells assessed as time of 50% failure. The data set is classed as functional.
Data set [12] relates to Human immunodeficiency virus 1. In words: Antiviral activity against HIV1 harboring reverse transcriptase Y181C mutant infected in HEK293T cells transfected with plasmid VSV-G/pNL4-3.luc.R-E- assessed as inhibition of viral replication after 48 hrs by luciferase reporter gene assay. The data set is classed as functional, organism-based, HEK-293T. Put shortly:
as §1

Data set [13] has as its system Human immunodeficiency virus 1. In words: Antiviral activity against HIV1 harboring reverse transcriptase K103N mutant infected in HEK293T cells transfected with plasmid VSV-G/pNL4-3.luc.R-E- assessed as inhibition of viral replication after 48 hrs by luciferase reporter gene assay relative HIV1. It is filed as functional, HEK-293T.
Data set [14] deals with Human immunodeficiency virus 1. Nature of the data set: Antiviral activity against HIV1 harboring reverse transcriptase K103N/G190A double mutant infected in HEK293T cells transfected with plasmid VSV-G/pNL4-3.luc.R-E- assessed as inhibition of viral replication after 48 hrs by luciferase reporter gene assay relative HIV1. It is filed as functional, HEK-293T.
The subject of another data set is HEK-293T. In words: Cytotoxicity against HEK293T cells at 10 uM after 48 hrs. It is filed as cell-based. As to conditions: human. Put shortly:
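HEK 293T cells incubated 48 h with compound at final 10 μM under the antiviral culture conditions, without virus. Viability read with a cell proliferation assay kit.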

Data set [15] deals with Human immunodeficiency virus 1. Nature of the data set: Antiviral activity against HIV1 harboring reverse transcriptase K103N/P225H double mutant infected in HEK293T cells transfected with plasmid VSV-G/pNL4-3.luc.R-E- assessed as inhibition of viral replication after 48 hrs by luciferase reporter gene assay relative HIV1. The data set is classed as functional, HEK-293T.

For data set [16], the system named is Human immunodeficiency virus 1. Nature of the data set: Antiviral activity against HIV1 harboring reverse transcriptase K103N/P225H double mutant infected in HEK293T cells transfected with plasmid VSV-G/pNL4-3.luc.R-E- assessed as inhibition of viral replication after 48 hrs by luciferase reporter gene assay. The data set is classed as functional, organism-based, HEK-293T. The method in brief: as §1

Data set [17] deals with Human immunodeficiency virus 1. Nature of the data set: Antiviral activity against HIV1 harboring reverse transcriptase Y188L mutant infected in HEK293T cells transfected with plasmid VSV-G/pNL4-3.luc.R-E- assessed as inhibition of viral replication after 48 hrs by luciferase reporter gene assay relative HIV1. It is filed as functional, HEK-293T.
The subject of data set [18] is Human immunodeficiency virus 1. In words: Antiviral activity against HIV1 at 10 uM. The data set is classed as functional, organism-based.
Setting [19] is: Human immunodeficiency virus 1, HEK-293T, 48 h.
The mark [20] stands for this setting: Human immunodeficiency virus 1, HEK-293T, 48 h, read-out: IC50.

The source made the active and inactive calls. No cut-off for these calls is given here.

Take `COc1ccc(CNc2nc(-c3ccc(F)cc3F)c(Cc3ccccc3)s2)cc1`: the concentration for half-maximal inhibition (IC50) (as a rule, the point on the concentration scale where inhibition reaches its midpoint) was 400 nM in data set [1] (setting [19]); 64 nM in data set [3] (setting [20]); more than 10 µM in data set [4] (setting [19]); 5.36 µM in [5] (setting [19]); 410 nM in [6] (setting [19]); 1840 nM in data set [8] (setting [19]). For the same molecule, the IC50 stood at 1460 nM in data set [12] (setting [19]) and 3.59 µM in [16] (setting [19]). Also, the “fold change (FC)” value in data set [2] stood at 83.8; in data set [7] it was 28.8; in data set [9], 22.8; in data set [13], 6.4; in data set [14], 6.3; in data set [15], 56.1. In data set [17], the “fold change (FC)” value is more than 156. This molecule showed a Retention_time in data set [10] of 17.37 min. Also, the Time in data set [11] is 8.6 h. Besides, the Activity entry in the data set on HEK-293T was “Non-toxic”.
`COc1ccc(CNc2nc(-c3ccccc3F)c(Cc3ccccc3)s2)cc1`: the IC50 in data set [1] (setting [19]) was 160 nM; in data set [3] (setting [20]) it was 62 nM; in data set [4] (setting [19]), more than 10 µM; in [5] (setting [19]), 5.24 µM; in data set [6] (setting [19]), 540 nM; in data set [8] (setting [19]), 4730 nM. The 50% inhibitory concentration (IC50) was found to be 1260 nM in data set [12] (setting [19]) and 4.81 µM in data set [16] (setting [19]). For the same molecule, the “fold change (FC)” value is listed as 84.5 in [2]; 76.3 in data set [7]; 20.3 in data set [9]; 8.7 in data set [13]; 2.6 in data set [14]; 77.6 in data set [15]. Also, in data set [17], the “fold change (FC)” value is on record as more than 161. Besides, the Retention_time in [10] came out at 24.29 min. In [11], the Time stood at 8.6 h. Moreover, the Activity result in the data set with HEK-293T is on record as “Non-toxic”.
In the case of `Cc1ccnc2c1NC(=O)c1cccnc1N2C1CC1` [NEVIRAPINE], the IC50 in data set [1] (setting [19]) was more than 10000 nM; in [3] (setting [20]), 31 nM; in data set [4] (setting [19]), more than 10 µM; in data set [5] (setting [19]) it was 5 µM; in data set [6] (hek-293t) it was 16100 nM; in [8] (hek-293t) it was 2800 nM. Besides, the IC50 in data set [12] (hek-293t) worked out at 66700 nM; in [16] (hek-293t), 5.48 µM. For the same molecule, the “fold change (FC)” value in data set [2] is on record as 161; in data set [7] it was 90; in data set [9], 2152; in [13] it was 519; in data set [14], more than 322; in data set [15] it was 177. Besides, the “fold change (FC)” value in [17] was more than 322. The Time in data set [11] came to 8.3 h. Moreover, in the data set with HEK-293T, the Activity entry is on record as “Non-toxic”.
As for `O=C1Nc2ccc(Cl)cc2[C@@](C#CC2CC2)(C(F)(F)F)O1` [EFAVIRENZ], the half-inhibitory concentration (IC50) was 56 nM in data set [1] (hek-293t); 0.84 nM in data set [3] (setting [20]); 0.48 µM in data set [4] (hek-293t); 2.49 µM in data set [5] (hek-293t); 58.8 nM in [6] (hek-293t); 83 nM in data set [8] (hek-293t). Moreover, the 50% inhibitory concentration (IC50) in data set [12] (hek-293t) is 5.65 nM; in data set [16] (hek-293t) it was 0.16 µM. Also, the “fold change (FC)” value came to 2394 in data set [2]; 79.8 in data set [7]; 5.4 in data set [9]; 56 in data set [13]; 538 in [14]; 154 in [15]. The “fold change (FC)” value in data set [17] was 461.5. Moreover, the Time in [11] turned out to be 8.8 h. The Activity entry in the data set with HEK-293T was “Non-toxic”.
Take `COc1ccc(CNc2nc(-c3ccccc3Cl)c(Cc3ccccc3)s2)cc1`: the half-maximal inhibitory concentration (IC50) was 4180 nM in data set [1] (setting [19]); 46 nM in data set [3] (setting [20]); more than 10 µM in data set [4] (setting [19]); 5.11 µM in data set [5] (setting [19]); 240 nM in [6] (setting [19]); 820 nM in [8] (setting [19]). Further, the values for the IC50 in data set [12] (setting [19]) and in data set [16] (setting [19]) were 790 nM and 0.78 µM, respectively. In addition, the “fold change (FC)” value in data set [2] stood at 111; in data set [7] it was 17.8; in [9], 17.2; in data set [13], 5.2; in data set [14] it was 90.9; in data set [15] it was 17. For the same molecule, the “fold change (FC)” value in data set [17] is given as more than 217. Besides, the Retention_time in data set [10] was determined as 26.43 min. Further, the Time in data set [11] worked out at 9 h. For the same molecule, the Activity entry in the data set with HEK-293T is on record as “Non-toxic”.
As for `COc1ccc(-c2nc(N(C)C)sc2Cc2ccccc2)cc1`, the half-inhibitory concentration (IC50) entry in [3] (hek-293t) was “Not Active”. This molecule also gave a Retention_time in data set [10] of 35.28 min. Further, the inhibition result in [18] is “inactive”. Moreover, in the data set on HEK-293T, the Activity result is “Non-toxic”.
